According to ChEMBL document CHEMBL1122791, “Inhibition of arabinose 5-phosphate isomerase. An approach to the inhibition of bacterial lipopolysaccharide biosynthesis” (J Med Chem, 1984):
Activity calls are given as the source filed them. No cut-off for these calls is given here.

Assays:
[1] = test system: arabinose 5-phosphate isomerase (Escherichia coli); experiment: Inhibitory activity against Arabinose-5-phosphate isomerase at a concentration of 6 mM; Not active.
[2] = biological target: arabinose 5-phosphate isomerase (Escherichia coli) (UniProt P45395); experiment: Inhibitory activity against Arabinose-5-phosphate isomerase at a concentration of 2.4 mM; Not active.
[3] = biological target: arabinose 5-phosphate isomerase (Escherichia coli) (UniProt P45395); experiment: Inhibitory activity against Arabinose-5-phosphate isomerase at a concentration of 3 mM; Not active.
[4] = biological target: T1, Arabinose 5-phosphate isomerase KdsD (Salmonella typhimurium (strain LT2 / SGSC1412 / ATCC 700720), UniProt Q8ZLS1); experiment: Inhibitory activity against Arabinose-5-phosphate isomerase; Interfered.
T1 sequence (Q8ZLS1 whole entry): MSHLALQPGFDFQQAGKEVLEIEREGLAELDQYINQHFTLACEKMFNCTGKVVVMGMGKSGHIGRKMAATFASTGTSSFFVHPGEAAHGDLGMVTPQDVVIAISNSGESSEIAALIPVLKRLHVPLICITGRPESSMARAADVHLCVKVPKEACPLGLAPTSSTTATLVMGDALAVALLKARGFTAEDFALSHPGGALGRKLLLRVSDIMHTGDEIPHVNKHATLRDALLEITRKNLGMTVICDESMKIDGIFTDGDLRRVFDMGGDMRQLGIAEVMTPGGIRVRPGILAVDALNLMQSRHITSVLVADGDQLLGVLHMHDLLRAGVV
Method in brief: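 Isomerase from E. coli B cells, purified 50-fold. Inhibitor and enzyme were preincubated 2 min at 37 °C in 0.1 M histidine buffer, pH 7.5. The reaction was started with 10 mM (stock) D-arabinose 5-phosphate or D-ribulose 5-phosphate. It was stopped at 0, 3, 6, 9 and 12 min with cysteine HCl, then H2SO4. Ketose was read at 540 nm by carbazole colour (30 min, 37 °C).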

[5] = biological target: arabinose 5-phosphate isomerase (Escherichia coli) (UniProt P45395); experiment: Inhibitory activity against Arabinose-5-phosphate isomerase at a concentration of 12 mM; Not active.
[6] = test system: arabinose 5-phosphate isomerase (Escherichia coli); experiment: Inhibitory activity against Arabinose-5-phosphate isomerase at a concentration of 1.5 mM; Not active.
[7] = test system: arabinose 5-phosphate isomerase (Escherichia coli); experiment: Inhibitory activity against Arabinose-5-phosphate isomerase at a concentration of 5 mM; Not active.
[8] = test system: arabinose 5-phosphate isomerase (Escherichia coli); experiment: Inhibitory activity against Arabinose-5-phosphate isomerase; Unstable.
[9] = test system: arabinose 5-phosphate isomerase (Escherichia coli); experiment: Inhibitory activity against Arabinose-5-phosphate isomerase at a concentration of 2 mM; Not active.
[10] = test system: arabinose 5-phosphate isomerase (Escherichia coli); experiment: Inhibitory activity against Arabinose-5-phosphate isomerase at a concentration of 6 mM
[11] = test system: arabinose 5-phosphate isomerase (Escherichia coli); experiment: Inhibitory activity against Arabinose-5-phosphate isomerase at a concentration of 5 mM; NA = not active at 5
[12] = test system: arabinose 5-phosphate isomerase (Escherichia coli); experiment: Inhibitory activity against Arabinose-5-phosphate isomerase; Not active.
[13] = compound: O=P(O)(O)OC[C@H]1O[C@@H](O)[C@@H](O)[C@@H]1O; experiment: Inhibitory activity against Arabinose-5-phosphate isomerase; settings: Escherichia coli B

Chain of arabinose 5-phosphate isomerase (Escherichia coli) (UniProt P45395) (P45395 whole entry, looked up): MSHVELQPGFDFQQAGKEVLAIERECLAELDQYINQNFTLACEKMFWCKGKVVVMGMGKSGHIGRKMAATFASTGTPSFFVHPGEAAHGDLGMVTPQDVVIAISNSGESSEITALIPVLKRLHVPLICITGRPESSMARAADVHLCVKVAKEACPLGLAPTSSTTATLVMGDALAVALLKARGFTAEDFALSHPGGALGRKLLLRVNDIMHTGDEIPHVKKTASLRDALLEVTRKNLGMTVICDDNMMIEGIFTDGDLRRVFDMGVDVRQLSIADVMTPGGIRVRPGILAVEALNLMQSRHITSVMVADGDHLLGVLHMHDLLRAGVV

O=P(O)(O)OCC(O)C(O)C(O)C(O)CO (stereo not given)
inhibition [1]: inactive | inhibition [2]: inactive

COC1C(COP(=O)(O)O)OC(O)C1O (stereo not given)
inhibition [3]: inactive

O=[N+]([O-])OC[C@H]1O[C@H](O)[C@@H](O)[C@@H]1O
I 50 [4]: Interfered

NS(=O)(=O)OC[C@H]1OC(=O)[C@H](O)[C@@H]1O
inhibition [5]: inactive

O=P(O)(O)OCC(O)C(O)CCO (stereo not given)
inhibition [6]: inactive

O=P(O)(O)OCC1OC(O)C(F)C1O (stereo not given)
inhibition [7]: inactive

CC(=O)CC(=O)OC[C@H]1O[C@H](O)[C@@H](O)[C@@H]1O
I 50 [8]: Unstable

O=P(O)(O)OCC1OC(O)CC1O (stereo not given)
inhibition [9]: inactive

O=C1O[C@H](CCl)[C@@H](O)[C@H]1O
inhibition [10]: 12%

C[C@H]1OC(O)[C@H](O)[C@H]1O (stereo not given in full)
inhibition [11]: inactive

O=C1O[C@H](CO)[C@@H](O)[C@H]1O
inhibition [1]: inactive

O=P(O)(O)OCC1OC(O)C(O)C1OCc1ccccc1 (stereo not given)
inhibition [1]: inactive

O=C(O)C(=O)OC[C@H]1OC(=O)[C@H](O)[C@@H]1O
inhibition [12]: inactive

B1: Arabinose 5-phosphate isomerase KdsD (Salmonella typhimurium (strain LT2 / SGSC1412 / ATCC 700720)), Q8ZLS1 (protein)
chain: MSHLALQPGFDFQQAGKEVLEIEREGLAELDQYINQHFTLACEKMFNCTGKVVVMGMGKSGHIGRKMAATFASTGTSSFFVHPGEAAHGDLGMVTPQDVVIAISNSGESSEIAALIPVLKRLHVPLICITGRPESSMARAADVHLCVKVPKEACPLGLAPTSSTTATLVMGDALAVALLKARGFTAEDFALSHPGGALGRKLLLRVSDIMHTGDEIPHVNKHATLRDALLEITRKNLGMTVICDESMKIDGIFTDGDLRRVFDMGGDMRQLGIAEVMTPGGIRVRPGILAVDALNLMQSRHITSVLVADGDQLLGVLHMHDLLRAGVV
Km [13]: 0.2 mM
